Test results published in ChEMBL document CHEMBL2202957, “Redox potentials, laccase oxidation, and antilarval activities of substituted phenols” (2012).
The source made the active and inactive calls. No cut-off for these calls is given here.

Columns and labels:
Anopheles gambiae [1] = assay: Antilarval activity against third-instar larvae of Anopheles gambiae assessed as mortality at 50 ug/L after 72 hrs; type: functional
Procedure, shortened: (§1)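 Third-instar larvae came from a laboratory An. gambiae colony originally from MR4. Groups of 12–15 larvae were held at 25°C in distilled water with larval food. Compound was added from an acetone or water stock to final 50 or 1000 μg/L, with a solvent-only control. Treatments and controls were run four times, and mortality was scored at 72 h.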

Anopheles gambiae [2] = assay: Antilarval activity against third-instar larvae of Anopheles gambiae assessed as mortality at 1000 ug/L after 72 hrs; type: functional; procedure, shortened: as §1
Trametes versicolor [3] = test system: Trametes versicolor;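 for Km: kinetic parameters for Trametes versicolor laccase, determined from a spectrophotometric readout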;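 for kcat/Km: measured with the laccase enzyme of Trametes versicolor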
Trametes versicolor [4] = test system: Trametes versicolor; remark: listed apart in the source;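 for Km: kinetic parameters for Trametes versicolor laccase, determined from a spectrophotometric readout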;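 for kcat/Km: measured with the laccase enzyme of Trametes versicolor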
Trametes versicolor [5] = assay: Inhibition of Trametes versicolor laccase
Anopheles gambiae [6] = assay: Antilarval activity against third-instar larvae of Anopheles gambiae assessed as effect on cuticle development by microscopic analysis relative to control; type: functional
Culex pipiens molestus = assay: Antilarval activity against third-instar larvae of Culex molestus assessed as mortality at 100 ug/L after 72 hrs; type: functional

Structure (SMILES)	Activity (Anopheles gambiae [1]) [%]	Activity (Anopheles gambiae [2]) [%]	kcat/Km (Trametes versicolor [3]) [M⁻¹ s⁻¹]	Km (Trametes versicolor [4]) [µM]	kcat (Trametes versicolor [4]) [s⁻¹]	inhibition (Trametes versicolor [5])	Activity (Anopheles gambiae [6])	Activity (Culex pipiens molestus) [%]
CC(C)(C)c1cc(C(C)(C)CNCc2ccccc2)cc(C(C)(C)C)c1O.O=C(O)C(F)(F)F	3.71	7.7						
COc1cc(O)c(Br)c(Cl)c1O			262000	70	18.3	inactive		
COc1cc(O)c(O)c(Cl)c1Br			2.24e+06	40	89.7	inactive		
Nc1cc(C(=O)O)ccc1O			698000	70	48.8	inactive		
Nc1ccccc1N			40300	430	17.3			
CC(C)(C)c1cc(C(C)(C)c2ccccc2)cc(C(C)(C)C)c1O	93.3	100						
CC(C)(C)c1cc(C(C)(C)/C=N/O)cc(C(C)(C)C)c1O	5.41	93.1						
CC(C)(C)c1cc(C(C)(C)C(=O)[O-])cc(C(C)(C)C)c1O.[Na+]	5.5	12.3						
Oc1cc(O)c(Br)c(Cl)c1O	0	11.4	2.89e+06	50	145	inactive		
COc1c(O)cc(O)c(Br)c1Cl			1.37e+06	70	96	inactive		
CC1(C)CCc2cc(C(C)(C)C)cc(C(C)(C)C)c2O1	5.77	91.7						
CC(C)(C)c1cc(C(C)(C)CO)cc(C(C)(C)C)c1O	0	46.7						
CC(C)(C)c1cc(C(C)(C)C=O)cc(C(C)(C)C)c1O	0	65						
Cc1ccc(O)c(N)c1			1.19e+06	110	131	inactive		
COc1cc(C=O)cc(Cl)c1O			47800	2200	105	inactive		
O=Cc1cc(O)c(O)c(Cl)c1			792000	40	31.7	inactive		
Nc1ccc(C(=O)O)cc1O			250000	170	42.5	inactive		
COC1=CC(=O)C(N[C@@H](C)C(=O)OCc2ccccc2)=C(Cl)C1=O	5	6.66						
CC(C)=CCc1cc(C(C)(C)C)cc(C(C)(C)C)c1O	98.1	98.3					Active	60
CC(C)(Br)C(=O)c1cc(C(C)(C)C)c(O)c(C(C)(C)C)c1	0	60						
Oc1ccccc1O			55800	600	33.5			
Nc1cc(CO)ccc1O			788000	80	63	inactive		
Oc1ccc(O)cc1 [HYDROQUINONE]	1.25	5.38	594	20	119			
Nc1ccccc1O			197000	190	37.5			
